# Data published in paper PMC4437580 (Bioorganic & medicinal chemistry letters, 2014).
# How the values were obtained:
# [1] = biological target: Asf1-H3/H4 (Homo sapiens, UniProt Q9Y294); experiment: Asf1-H3/H4 binding inhibition
# [2] = system: MDA-MB-231 cells; experiment: Cell viability, trypan blue exclusion; format: cell-based; details: drug 24 μM, 24-hour treatment
# Method in brief: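 MDA-MB-231 cells grown to 80% confluence, harvested, seeded at 1.5 × 10^5 cells/mL and left overnight. Medium replaced with FBS-free medium containing test compound at 24 μM. FBS added after 1 h, then a further 24 h exposure. Cell density counted by trypan blue exclusion. Viability (%) = treated density / DMSO-only control density × 100.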
# [3] = biological target: untagged Asf1 (Homo sapiens, UniProt Q9Y294); experiment: ALPHA binding studies with Asf1; details: two different versions of ALPHA; data not shown
# untagged Asf1, sequence (Q9Y294 1-155): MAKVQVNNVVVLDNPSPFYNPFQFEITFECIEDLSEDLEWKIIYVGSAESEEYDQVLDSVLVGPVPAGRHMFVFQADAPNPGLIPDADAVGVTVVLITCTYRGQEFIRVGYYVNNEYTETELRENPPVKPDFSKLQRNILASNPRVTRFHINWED
# Asf1-H3/H4, sequence (Q9Y294 1-155): as above
compound,measurement,setting,value
COc1cc(/C=N/NC(=O)c2ccc(NC(=O)c3ccccc3)c(COCCN(C)C)c2)cc(Br)c1O [Compound 33],"Asf1-H3/H4 binding potency/activity, in words",[1],did not improve potency
O=C(N/N=C/c1cc(Br)ccc1O)c1ccncc1 [Compound 47],"Asf1-H3/H4 binding potency/activity, in words",[1],significant boost in potency
same,Assay interference (metal scavenging),[1]; upon further analysis,false positive results
COc1cc(/C=N/NC(=O)C2CCOCC2)cc(Br)c1O [Compound 26],"Asf1-H3/H4 binding potency/activity, in words",[1],ineffective
COc1ccc(-c2cc([C@@H](O)[C@@H]3CCCCN3)c3ccccc3n2)cc1.Cl [Compound 1],"Cell viability (cytotoxicity), in words",[2],potently inhibit cell viability
same,"Binding to untagged Asf1, in words",[3],not to bind
COc1cc(/C=N/NC(=O)c2ccc(NC(C)=O)cc2)cc(Br)c1O [Compound 18],"Asf1-H3/H4 binding potency/activity, in words",[1],significant loss of potency
COc1cc(/C=N/N(C)C(=O)c2ccc(NC(=O)c3ccccc3)cc2)cc(Br)c1O [Compound 52],"Asf1-H3/H4 binding potency/activity, in words",[1],tolerated
COc1cc(/C=N/NC(=O)C2CCNCC2)cc(Br)c1O [Compound 25],"Asf1-H3/H4 binding potency/activity, in words",[1],ineffective
